Hits are enriched below; roughly 4.1% of the tested compounds scored in any of these assays.
Apaf-1 inh: inhibitors of human Apaf-1 apoptosome. O14727. reconstituted apoptosome caspase-3 activity, DEVD-Rh110 fluorescence. inhibition, % at 20 µM. 330,000 tested, 0.71% active. AID 489030; active = inhibition of at least 40% at 20 µM;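 also: plate controls were DMSO wells for no effect and DEVD-CHO caspase inhibitor wells for full effect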
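Assay system – apoptosome proteins · Medium – Hepes buffer, pH 7.5 · Also added – cytochrome c with DEVD-Rh110 · Timing – 30 min compound preincubation, 50 min activation, room temperature · Detection – Rh110 fluorescence, excitation 480 nm, emission 540 nm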
UPR CHOP act: apoptotic UPR (CHOP) activation. CHO-CHOP luciferase reporter, luminescence; percent of tunicamycin response over DMSO baseline. AID 449763. activation, % at 10 µM. 330,000 tested, 0.34% active;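 active = at 10 µM dose, activation of 40% or more, normalized to positive control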;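 also: 100% = tunicamycin at 10 µg/mL and 0% = DMSO alone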
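Dosing – one dose, 10 µM in 0.5% DMSO · System – CHO-CHOP cells, stable luciferase reporter of PERK-eIF2a-CHOP signalling · Input – 500 cells/well · Control set – tunicamycin 10 µg/mL final as positive, DMSO-only wells as negative · Timing – 6 h compound treatment, 37 °C · Measure – % activation vs tunicamycin · Technique – luminescence read with Steady-Glo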
Mdm2-MdmX inh: disrupts the human Mdm2-MdmX interaction; SaOS-2 split-luciferase Mdm2/MdmX complementation, luminescence; inhibition, % at 8 µM; 330,000 tested, 3% active;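 active = inhibition of at least 50% at 8 µM in the primary screen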
XBP1 UPR activ: activators of adaptive arm of unfolded protein response (XBP1). AID 463104. activation, % at 20 µM. CHO-XBP1 luciferase reporter, IRE1-XBP1 UPR activation, luminescence; percent of tunicamycin response, DMSO as zero. 330,000 tested, 0.33% active;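 active = versus positive control, 20 µM dose yields 30% or more activation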;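 also: 100% = tunicamycin at 10 µg/mL and 0% = DMSO only wells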
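Material: CHO cell line with stable XBP1 luciferase reporter; schedule: 16-18 h cell attachment at 37 °C, then 6 h compound exposure; signal: glow luminescence from Steady-Glo reagent; medium: serum-containing F12 medium, 10% FBS; benchmarks: tunicamycin 10 µg/mL and vehicle-only wells; read-out: percent activation relative to tunicamycin reference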
UBC13 inh: human UBC13 polyubiquitination inhibition; P61088; UBC13 polyubiquitin chain formation, TR-FRET; inhibition, % at 20 µM; 330,000 tested, 0.47% active; in the data active = inhibition above about 45%, passing the limit was not always enough
Mdm2 MdmX conf: human Mdm2/MdmX binding inhibition, confirmed | shares compounds with Mdm2-MdmX inh | luminescent assay | inhibition, % at 8 µM | 10,000 tested, 55% active; in the data active = inhibition above about 40%
FLuc counter: full-length luciferase inhibition in Mdm2/MdmX counter-screen; shares compounds with Mdm2-MdmX inh; SaOS-2 full-length luciferase counterscreen, luminescence; inhibition, % at 8 µM; 6,200 tested, 77% active; AID 504607;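 active = mean inhibition at 8 µM reaching about 37%, which flags the compound as non-specific, limit read from the data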;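 also: p53-null SaOS-2 cells with luciferase driven by a doxycycline-inducible promoter; compound on cells about two nights before reading with doxycycline added after day one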
Numbers without * were called inactive.

What do the screens show for `O=Cc1cccc(Oc2ccc([N+](=O)[O-])cc2[N+](=O)[O-])c1`?
Apaf-1 inh: 11; UPR CHOP act: -1; Mdm2-MdmX inh: 64*; XBP1 UPR activ: -2; UBC13 inh: -9; Mdm2 MdmX conf: 32

How did COc1ccc(-c2nc(NC(=O)C3CCN(c4nc5ccccc5o4)CC3)sc2C)cc1 do in these assays?
Apaf-1 inh: 21; UPR CHOP act: 0; Mdm2-MdmX inh: 51*; XBP1 UPR activ: -1; UBC13 inh: 2; Mdm2 MdmX conf: 29

How did Cc1c(CCC(=O)NCCC(=O)O)c(=O)oc2c(C)c3oc4c(c3cc12)CCCC4 do in these assays?
Apaf-1 inh: 6; UPR CHOP act: -3; Mdm2-MdmX inh: 6; XBP1 UPR activ: -4; UBC13 inh: 7

Results for Cc1ccc(C)c(NC(=O)Cn2nnc(-c3ccc(N4CCOCC4)cc3)n2)c1 ?
Apaf-1 inh: 0; UPR CHOP act: 1; Mdm2-MdmX inh: 83*; XBP1 UPR activ: -1; UBC13 inh: -14; Mdm2 MdmX conf: 38; FLuc counter: 83*

What do the screens show for `Cc1c(C(=O)OC2CCCC2)[nH]c2c1C(=O)CC(c1ccco1)C2` (stereo unspecified)?
Apaf-1 inh: 10; UPR CHOP act: -2; Mdm2-MdmX inh: 68*; XBP1 UPR activ: 11; UBC13 inh: -5; Mdm2 MdmX conf: 48*; FLuc counter: 78*

What do the screens show for `CC(C)(C)c1oc(C(=O)O)cc1CN1CCOCC1`?
Apaf-1 inh: 3; UPR CHOP act: 0; Mdm2-MdmX inh: -1; XBP1 UPR activ: -4; UBC13 inh: -6

How did COc1ccc(C(=O)Nc2nc3ccccc3s2)c(OC)c1 do in these assays?
Apaf-1 inh: 7; UPR CHOP act: -12; Mdm2-MdmX inh: 100*; XBP1 UPR activ: -14; UBC13 inh: 10; Mdm2 MdmX conf: 99*; FLuc counter: 52*

What do the screens show for `CCOC(=O)N1CCN(C(=O)c2ccc(SC)cc2OC)CC1`?
Apaf-1 inh: -9; UPR CHOP act: -1; Mdm2-MdmX inh: 14; XBP1 UPR activ: -1; UBC13 inh: 0

Results for NC1=NC[C@H](Cc2ccc(O)cc2)N1CCCCC1CCCCC1 ?
Apaf-1 inh: 53*; UPR CHOP act: 1; Mdm2-MdmX inh: 50*; XBP1 UPR activ: 0; UBC13 inh: 73*; Mdm2 MdmX conf: 17

Results for O=[N+]([O-])c1cc(S(=O)(=O)C(F)(F)F)ccc1Sc1nc2ccccc2s1 ?
Apaf-1 inh: 8; UPR CHOP act: 20; Mdm2-MdmX inh: 96*; XBP1 UPR activ: -14; UBC13 inh: -10; Mdm2 MdmX conf: 10

What do the screens show for `CCN1CCCC1CNC(=O)c1ccc2c(c1)NC(=O)/C(=C\c1ccc(C)cc1)S2` (stereo unspecified)?
Apaf-1 inh: 36; UPR CHOP act: 8; Mdm2-MdmX inh: 97*; XBP1 UPR activ: -3; UBC13 inh: 42; Mdm2 MdmX conf: 34; FLuc counter: 69*

Results for COc1ccc(-n2cc(-c3ccccc3)c3c(N4CCOCC4)ncnc32)cc1 ?
Apaf-1 inh: 7; UPR CHOP act: -2; Mdm2-MdmX inh: 74*; XBP1 UPR activ: 8; UBC13 inh: -1; Mdm2 MdmX conf: 62*; FLuc counter: 80*

What do the screens show for `C=CCN=C1N[C@@H](c2cccc(C(F)(F)F)c2)C(C(=O)OC)=C(C)N1CC`?
Apaf-1 inh: 4; UPR CHOP act: -1; Mdm2-MdmX inh: 15; XBP1 UPR activ: -3; UBC13 inh: 6

How did COc1ccc(CCNC(=O)Cn2nnc(-c3ccc(N4CCOCC4)cc3)n2)cc1OC do in these assays?
Apaf-1 inh: -14; UPR CHOP act: 19; Mdm2-MdmX inh: 28; XBP1 UPR activ: 1; UBC13 inh: 5

How did CC(C)OC(=O)c1ccc2nc3ccccc3nc2c1 do in these assays?
Apaf-1 inh: 16; UPR CHOP act: 3; Mdm2-MdmX inh: -184; XBP1 UPR activ: -1; UBC13 inh: -46

How did CCc1ccc(NC(=O)[C@H](NC(=O)[C@@H]2Cc3ccccc3CN2)c2ccccc2)cc1 do in these assays?
Apaf-1 inh: 12; UPR CHOP act: 2; Mdm2-MdmX inh: 28; XBP1 UPR activ: -2; UBC13 inh: 7

Source: PubChem BioAssay (Sanford-Burnham Center for Chemical Genomics)
